# Compound activity as filed in PubChem BioAssay.
# Sampled rows, rich in hits. Any-hit rate of the full collection: about 4.7%.
# MT1-MMP act inh = blockers of MT1-MMP proenzyme processing, primary screen, HT1080 RFP-PRO-GFP cells, GFP/RFP fluorescence | Matrix metalloproteinase-14 (Homo sapiens), P50281 | GFP/RFP ratio change, % at 20 µM | hit rate 0.061% among 360,000 | AID 651647, 2012 | GFP/RFP ratio fluorescence, overnight; percent of plate control window, DMSO zero;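 active = GFP/RFP ratio change of at least 30% with cell ATP level not reduced by more than half and red fluorescence within 50% of control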
#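 Test system: HT1080 cells expressing an RFP-PRO-GFP fluorescent reporter construct / Compound dosing: single-point 20 µM compound, 1% DMSO / Schedule: cells overnight before dosing, compound overnight, 37 °C, 5% CO2 / Evaluation: GFP/RFP fluorescence ratio / Control set: DMSO and RFP-L50D-GFP cell wells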
# ADAM17 inh = ADAM17 inhibitors, primary screen, biochemical, QFRET. recombinant ADAM17, EDANS/DABCYL FRET peptide cleavage. inhibition, % at 6.95 µM. hit rate 0.83% among 370,000;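 active = inhibition above the mean of compounds lying between control limits plus 3 SD, set per campaign, cut at about 8.5% in these data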;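 also: 0% = DMSO-only wells as the low control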
# ADAM10 inh = human ADAM10 inhibitors, primary screen, biochemical, QFRET, HTS; Disintegrin and metalloproteinase domain-containing protein 10 (Homo sapiens), O14672; recombinant ADAM10, EDANS/DABCYL FRET peptide cleavage, 3 h; inhibition, % at 7 µM; hit rate 0.62% among 370,000;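 active = inhibition above a per-campaign cutoff equal to the mean of compounds falling between control-based bounds plus 3 SD, cut at about 20% in these data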;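 also: 0% = DMSO wells while the 100% control is not disclosed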
# Target sequence (O14672 214-748 limits assumed): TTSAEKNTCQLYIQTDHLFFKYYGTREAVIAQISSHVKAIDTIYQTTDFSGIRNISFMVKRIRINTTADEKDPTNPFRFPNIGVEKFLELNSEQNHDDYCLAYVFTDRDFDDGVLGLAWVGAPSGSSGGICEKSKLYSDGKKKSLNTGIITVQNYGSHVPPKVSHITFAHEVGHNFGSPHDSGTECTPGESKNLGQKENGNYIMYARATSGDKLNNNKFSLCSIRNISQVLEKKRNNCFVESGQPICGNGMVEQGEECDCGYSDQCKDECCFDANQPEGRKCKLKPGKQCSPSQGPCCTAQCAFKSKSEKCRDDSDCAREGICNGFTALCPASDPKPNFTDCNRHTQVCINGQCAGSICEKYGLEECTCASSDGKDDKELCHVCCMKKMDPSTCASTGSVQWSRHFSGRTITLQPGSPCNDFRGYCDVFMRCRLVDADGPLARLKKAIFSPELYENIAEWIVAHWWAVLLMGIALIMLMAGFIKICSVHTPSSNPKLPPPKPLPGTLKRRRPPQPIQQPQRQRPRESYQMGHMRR
# SKN-1 block = suppressors of acrylamide-induced Pgst-4::GFP reporter in worms, primary screen, SKN-1 inhibitor project, whole organism, uHTS, GFP/RFP fluorescence ratio, strain VP596 | C. elegans VP596 Pgst-4::GFP/RFP ratio, 24 h | inhibition, % at 21.8 µM | hit rate 0.49% among 360,000;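 active = interference check ratio from 0.5 to 1.5 plus GFP to RFP signal ratio inhibition reaching or exceeding a fixed threshold, cut at about 30% in these data, passing the limit was not always enough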
# NR3A LBD binder = binders of NR3A ligand-binding domain, primary screen, biophysical, differential scanning fluorimetry, uHTS | AID 1259313, 2017 | hit rate 2.5% among 340,000 | NR3A LBD differential scanning fluorimetry, Tm shift; 0% = protein alone, 100% = glycine-bound protein | Tm shift relative to glycine control, % at 25 µM;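 active = melting temperature shift of at least 10% of the positive control shift, at one fixed dose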
# MPTP inh = mitochondrial permeability transition pore inhibitors, primary screen, biochemical, isolated mouse mitochondria, absorbance | Ca2+ swelling absorbance, 30 min | inhibition, % at 10 µM | hit rate 1.4% among 360,000;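 active = inhibition of 50% or more, scaled per plate between neutral and stimulator controls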;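 also: 0% = DMSO wells given calcium and 100% = 1 mM EGTA wells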
# Rh123 counter = fluorescence retest of MPTP screen hits in isolated mitochondria, single concentration | shares compounds with MPTP inh | membrane potential, Rhodamine 123 fluorescence | inhibition, % at 10 µM | hit rate 78% among 5,000; in the data active = inhibition above about 22%;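 also: 0% = DMSO vehicle and 100% = positive control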
# MPTP swell DR = mitochondrial permeability transition pore inhibitors, dose response, biochemical, absorbance, uHTS hits. AID 651561, 2012. isolated mitochondria swelling. IC50, µM. shares compounds with MPTP inh. hit rate 58% among 780; in the data active = IC50 below about 20 µM
# MPTP cs DR = fluorescent counter-screen in isolated mitochondria, dose response, counter-screen for MPTP inhibitor project, biochemical, fluorescence, uHTS hits; AID 651564, 2012; hit rate 49% among 780; IC50, µM; shares compounds with MPTP inh; isolated mitochondria counterscreen, fluorescence read-out; in the data active = IC50 below about 80 µM
# Numbers without * were called inactive; i = inactive; nt = not tested or not shown.
SMILES,MT1-MMP act inh,ADAM17 inh,ADAM10 inh,SKN-1 block,NR3A LBD binder,MPTP inh,Rh123 counter,others
COc1ccc(/C(C)=N/NC(=O)CNC(=O)C2COc3ccccc3O2)c(OC)c1 (configuration not stated),3,-4,-3,-12,-1,8,nt,
CC(C)OC(=O)NCCOC(=O)Nc1ccc(Cl)c(Cl)c1,5,5,11,-2,0,97*,98*,
CC1CCC2C(=O)N(c3ccc(Cc4ccncc4)cc3)C(=O)C2C1 (configuration not stated),-3,-5,-5,0,0,87*,89*,
Cc1ccc(NC(=O)Nc2ccc(F)cc2)cc1Cl,4,-2,3,3,28*,95*,90*,
CNC(=O)c1c(NC(=O)c2ccc(N3C(=O)CCC3=O)cc2)sc2c1CCCC2,-1,-3,-13,9,-1,0,nt,
COC(=O)c1scc(S(=O)(=O)C(C)C)c1N/N=C(\C#N)C(=O)c1ccc(Cl)cc1,8,-2,-2,7,5,73*,78*,
Cc1ccc(C)c(NC(=S)NC(NC(=O)OCc2ccccc2)C(Cl)(Cl)Cl)c1 (configuration not stated),-1,2,8,7,15*,95*,83*,
CCCCCCC1CC(CSC(=N)N)OC1=O (configuration not stated),1,5,12,26,1,91*,-5,MPTP swell DR=i;MPTP cs DR=>80
O=[N+]([O-])c1ccc(O)c(Nc2ncnc3ccc(Br)cc23)c1,2,2,-10,8,2,102*,85*,
O=C(COc1ccc(Cl)cc1Cl)NCCN1CCCCC1,3,-1,-3,-13,nt,1,nt,
O=C(NC(NC(=S)Nc1ccccc1Cl)C(Cl)(Cl)Cl)c1cccc(Cl)c1 (configuration not stated),-30,8,14,10,13*,77*,62*,
C/C(=N/Oc1nc(C)cc(C)n1)c1ccccc1,-7,-2,7,-4,1,0,nt,
C[N+](C)(C)c1ccc(/C=N/Nc2nc(Cl)c(C#N)c(Cl)c2Cl)cc1,-12,-4,0,2,0,92*,95*,
CC1=Nc2ccccc2/C1=C/c1sc(=O)n(CC(=O)N2CCCC2)c1O,-6,-4,-12,28,-1,1,nt,
Cc1ccc(S(=O)(=O)N2CCC(C(=O)Nc3ccc(C(C)C)cc3)CC2)cc1,5,-1,-5,35,2,2,nt,
CC(N)c1csc(NC(=O)Nc2cccc(C(F)(F)F)c2)n1 (configuration not stated),-6,-3,-8,-3,nt,4,nt,
COc1ccc(NC(=O)C23CC4CC(C2)CC(c2ccc(C)cc2)(C4)C3)cc1,-20,1,6,-4,-16,60*,21*,
CCOc1cc(N(CC)CC)ccc1/C=C(/C#N)c1nc2ccccc2[nH]1,-338,-7,-21,18,-5,82*,54*,
Cc1ccc(/C=N/NC(=O)c2nnn(-c3nonc3N)c2CN(C)C)s1,-1,-2,-5,-10,3,0,nt,
O=C(c1ccc(N2CCOCC2)c([N+](=O)[O-])c1)N1CCCCC1,3,-1,-6,-6,-1,0,nt,
Cc1cc(NC(=O)Nc2cccc(Cl)c2)n(-c2ccccc2)n1,3,1,2,4,-5,58*,86*,
CCc1ccc(C2NC(=S)NC3=C2C(=O)N(c2ccccc2OC)C(c2ccc(CC)cc2)N3)cc1 (configuration not stated),2,-6,-27,4,-7,2,nt,
Cc1cc(NC(=S)Nc2ccccc2)ccc1Br,6,-2,-4,22,-20,71*,79*,
COc1ccc2[nH]c3c(N4CCc5ccccc5C4)ncnc3c2c1,13,-112,-281,15,-1,81*,70*,
O=C(Nc1ccccc1)Nc1nc(-c2ccccc2)cs1,2,-1,1,9,23*,85*,80*,
SMILES,MT1-MMP act inh,ADAM17 inh,ADAM10 inh,SKN-1 block,NR3A LBD binder,MPTP inh,Rh123 counter,others
O=C(NC(=S)Nc1c(Cl)cc(Cl)cc1Cl)c1ccccc1,-2,2,0,27,nt,2,nt,
Cc1cc(C)nc(NC(=O)c2cccs2)n1,3,0,4,0,0,0,nt,
COc1ccc(N2CCN(c3ncnc4c3[nH]c3ccccc34)CC2)cc1,3,-3,-9,-14,-4,79*,107*,
CCc1ccc(NC(=S)Nc2cccc(OC)c2)cc1,5,0,-1,-24,3,2,nt,
C=C(C)COc1ccc(-c2nc(N)ncc2Oc2ccc(OC)cc2)c(O)c1,-5,0,4,4,-9,3,nt,
CC1(C)CC(NC(=O)c2ccc(Cl)c(S(=O)(=O)N(Cc3ccccc3)c3ccccc3)c2)CC(C)(C)N1,0,3,2,11,3,97*,-20,
CCn1c2ccccc2c2cc(NC(=O)COC(=O)c3cccc(OC)c3)ccc21,nt,1,-8,nt,nt,nt,nt,
O=C(CCN1C(=O)/C(=C\c2cccc(Br)c2)SC1=S)NCCCN1CCOCC1,1,2,-1,5,0,65*,18,MPTP swell DR=17*;MPTP cs DR=17*
O=C(N/N=C/c1ccccc1)c1ccco1,4,-2,-2,-8,-1,-1,nt,
CC(C(=O)NCc1ccco1)n1ccc2cc(S(=O)(=O)N3CCCC3)ccc21 (configuration not stated),3,5,0,1,-8,-2,nt,
Cc1nc2ccccc2n1CC(=O)NCc1ccccc1,1,-3,-4,1,-1,70*,20,MPTP swell DR=i;MPTP cs DR=31*
CC1CC(C)CN(Cc2nc(N)nc(Nc3ccc4ccccc4c3)n2)C1 (configuration not stated),2,1,8,20,-2,63*,-11,MPTP swell DR=>100;MPTP cs DR=>80
O=S(=O)(c1ccc(F)cc1)n1c(CN2CCOCC2)nc2ccccc21,nt,0,-9,nt,nt,nt,nt,
